Compound activity from PubChem.
An excerpt weighted towards active compounds, which were near 1.8% of everything screened.
CHRM5 antagonist: antagonists of human muscarinic M5 receptor (CHRM5) | CHO-hM5 cells, Fluo-8 calcium fluorescence, ACh EC80 | inhibition, % at 3 µM | 360,000 compounds, 0.59% hits | AID 624040;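 active = inhibition above a per-plate cutoff, the mean of that plate's test compounds plus 3 SD, cut at about 27% in these data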;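 also: 0% = acetylcholine EC80 with DMSO and 100% = DMSO without agonist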
Target sequence (P08912 whole entry, looked up): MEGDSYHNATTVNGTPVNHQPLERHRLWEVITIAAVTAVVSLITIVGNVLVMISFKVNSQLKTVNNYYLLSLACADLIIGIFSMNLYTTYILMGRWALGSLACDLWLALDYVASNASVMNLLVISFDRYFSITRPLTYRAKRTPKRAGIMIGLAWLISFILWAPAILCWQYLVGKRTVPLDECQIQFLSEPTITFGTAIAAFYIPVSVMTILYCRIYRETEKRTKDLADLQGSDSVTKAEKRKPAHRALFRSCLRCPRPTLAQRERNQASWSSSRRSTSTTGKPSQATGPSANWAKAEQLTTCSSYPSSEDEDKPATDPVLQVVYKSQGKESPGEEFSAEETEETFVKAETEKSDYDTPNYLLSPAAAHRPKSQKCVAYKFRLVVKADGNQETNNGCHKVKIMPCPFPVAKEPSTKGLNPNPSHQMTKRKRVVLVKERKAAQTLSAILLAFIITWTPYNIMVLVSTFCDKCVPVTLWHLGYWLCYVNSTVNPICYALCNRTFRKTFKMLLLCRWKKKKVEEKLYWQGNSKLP
CHRM4 agonist: CHRM4 agonism in calcium assay; activation, % at 3 µM; P08173; CHO-K1 hM4/Gqi5, Fluo-8 calcium fluorescence; vehicle 0%, full acetylcholine response 100%; 360,000 compounds, 0.14% hits; AID 624127;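 active = activation above the run mean over all test wells plus 3 SD, cut at about 32% in these data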;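 also: peak over basal fluorescence ratio per well then scaled between controls; 0% = DMSO wells and 100% = acetylcholine at EC100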
CHRM5 PAM: potentiates acetylcholine response at human M5 receptor; AID 624038; 360,000 compounds, 0.3% hits; P08912; activation, % at 3 µM; CHO-K1 hM5, Fluo-8 calcium, ACh EC20 PAM; 0% = ACh EC20, 100% = ACh EC100;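 active = activation above the run cutoff, the mean activation of all test compounds plus 3 SD, cut at about 18% in these data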
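System: CHO-K1 hM5 cells. Reagent: acetylcholine, EC20 level. Compound dosing: single dose, 3 µM nominal final test concentration. Timing: Post-acetylcholine fluorescence recording 140 s. Detection: Fluo-8 calcium fluorescence. Read-out: % activation, ACh-normalized. Benchmarks: ACh EC20 and EC100 wells. Repeats: singlicate, one well per test compound.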
M5 ag: agonists of human muscarinic M5 receptor (CHRM5); P08912; CHO-K1 hM5 cells, Fluo-8 calcium fluorescence; 0% DMSO wells, 100% maximal acetylcholine response; activation, % at 3 µM; AID 624037; 360,000 compounds, 0.19% hits;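 active = activation above the run's mean over test compounds plus 3 SD, cut at about 23% in these data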;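 also: signal is peak over basal fluorescence ratio across the kinetic read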
M4 antag: blocks acetylcholine activation of human M4 receptor. P08173. CHO-hM4 cells, ACh EC80, Fluo-8 calcium fluorescence. inhibition, % at 3 µM. 360,000 compounds, 0.73% hits;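 active = inhibition above its plate's cutoff, the mean inhibition of sample wells plus 3 SD, cut at about 27% in these data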;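 also: 0% = acetylcholine EC80 with DMSO and 100% = DMSO without agonist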
M4 PAM: positive allosteric modulators of human muscarinic M4 receptor | P08173 | CHO-K1 hM4/Gqi5, Fluo-8 calcium fluorescence, ACh EC20; 0% = ACh EC20, 100% = maximal ACh | activation, % at 3 µM | 360,000 compounds, 0.4% hits | AID 624126;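 active = activation above its plate's cutoff, the mean activation of sample wells plus 3 SD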
An asterisk follows results filed as active.

SMILES | CHRM5 antagonist | CHRM4 agonist | CHRM5 PAM | M5 ag | M4 antag | M4 PAM
Cc1c(NC(=O)COC(=O)CSc2ccc([N+](=O)[O-])cc2)c(=O)n(-c2ccccc2)n1C | 0 | 0 | 0 | -2 | 2 | 3
COc1ccc(C2NC(=S)NC(O)(C(F)(F)F)C2C(=O)c2cccs2)cc1 (stereo not given) | 5 | 2 | -16 | -6 | 43* | -37
Cn1nnc2cc(C(=O)NC3CC3)ccc21 | 8 | 0 | 40* | 0 | 11 | 10
O=C(CCCN1CCC(c2ccccc2)C1)c1ccc2c(c1)OCCO2 (stereo not given) | 11 | 4 | -9 | -5 | 27* | -15
CN(Cc1ccccc1)C(=O)c1ccc(Cc2cn(C)c3ccccc23)nc1 | 2 | 3 | -1 | 1 | -4 | 3
N#CC1C(=N)Cc2ccccc2-c2ccccc21 (stereo not given) | 2 | 2 | 3 | -5 | -3 | 2
COc1ccc([N+](=O)[O-])cc1NC(=O)C(C)NNC(=O)c1cccc([N+](=O)[O-])c1 (stereo not given) | 0 | 2 | 1 | 1 | -5 | 6
CN1C(=O)c2ccc(N3CCCC3)cc2C1=O | 4 | 8 | -6 | 5 | -4 | -9
O=C1NC[C@@H](CCCCN2C[C@H](Cc3ccc(O)cc3)N(CC3CCCCC3)C(=O)C2=O)N(CCC2CCCCC2)C1=O | 3 | 71* | -6 | 37* | -5 | 8
Cc1ccc(CC2SC(N)=NC2=O)cc1 (stereo not given) | 2 | 1 | 12 | 2 | -12 | 20*
COc1cc(CNCc2ccccn2)ccc1OCc1ccc(Cl)cc1Cl | 11 | 23 | -6 | -2 | 33* | -21
O=C(Nc1cccc(Cl)c1)Nc1nnc(-c2ccncc2)s1 | 32* | 15 | -18 | 9 | 17 | -12
CC(C)(C)OC(=O)C[C@@H]1C/C=C\C[C@@H](CC(=O)N(CCO)Cc2ccccc2)C(=O)N[C@@H](c2ccccc2)COC1=O | 29* | 16 | -26 | 0 | 4 | -2
Cc1cc(C)c2sc(NC(=O)C3=COCCO3)nc2c1 | 2 | 3 | 0 | -1 | -9 | 22*
CCSc1nnc(NC(=O)CSc2nc3c(c(=O)n2CCOC)SC(C)C3)s1 (stereo not given) | 2 | 0 | -8 | 0 | 32* | -12
O=C(CSc1nnc(-c2cccs2)n1C1CC1)NC1CCS(=O)(=O)C1 (stereo not given) | -3 | 2 | 7 | 2 | 9 | 2
CCOC(=O)C1CCN(Cc2ccc(OCc3ccccc3)cc2)CC1 | 19 | 3 | -11 | -19 | 39* | -16
CCc1ccc(/C=C2\SC(=S)N(CCCC(=O)N(CCO)c3ccccc3)C2=O)cc1 | 9 | 7 | -5 | 0 | 15 | -4
COc1ccc(-c2cc(-c3nc4ccccn4c3NCc3ccccc3)ccc2OC)cc1 | 48* | 26 | -38 | 0 | 84* | -16
COc1ccc(NCc2nnc(SCC(=O)c3ccc(OC)cc3)n2C)cc1 | 33* | 4 | 36* | -2 | -14 | 1
COCCN1C(=O)N(c2ccc(OC)cc2)C(=O)C1CC(=O)Nc1cccc(F)c1 (stereo not given) | -5 | 2 | -4 | 6 | -1 | 5
OC1(c2cccs2)CN(c2ccc(Br)cc2)C2=[N+]1CCCS2 (stereo not given) | 20 | 0 | -28 | -20 | 27* | -14
CCOc1ccc(OCC)c(NC(=O)CN2CCN(c3ccc(C)cc3C)CC2)c1 | -15 | 0 | -4 | 0 | 7 | 20*
CCOC(=O)c1ccc(S(=O)(=O)N2CCC(C(=O)NCC3CCCCC3)CC2)cc1 | 5 | 0 | 3 | 0 | 7 | 0
COc1ccccc1CNc1nc(NCc2ccc3occc3c2)c2sccc2n1 | 43* | 12 | -18 | 2 | 22 | -9
SMILES | CHRM5 antagonist | CHRM4 agonist | CHRM5 PAM | M5 ag | M4 antag | M4 PAM
Cc1ccc(Nc2nc(-c3c(C)nc4ccccn34)cs2)cc1 | 19 | 10 | -20 | -6 | 27* | -31
O=C1CC(=O)CC(c2ccccc2)C1 | -3 | 1 | -2 | 2 | -2 | -2
COc1ccc(S(=O)(=O)N2CCC(C(=O)NCCc3ccccc3)CC2)cc1 | 1 | -1 | -1 | -2 | 2 | 6
COc1ccccc1N/C(N)=N/c1nc(C)cc(C)n1 | 12 | 3 | -5 | -4 | -12 | 2
CN1CCC(=O)N(CCOc2ccccc2)CC1 | -15 | 1 | 20* | 2 | -15 | 21
COc1ccc(/C=C/C(=O)NCC(=O)N/N=C(/CCC(=O)O)c2ccccc2)cc1 | 5 | 4 | -1 | 3 | 30* | -3
CCC(=O)N1CCCc2cc(S(=O)(=O)N3CCN(c4ccccn4)CC3)ccc21 | 8 | 6 | 33* | -6 | -5 | 0
C[C@@H]1CN([C@@H](C)CO)C(=O)Cc2cc(NC(=O)C3CCCCC3)ccc2O[C@H]1CN(C)S(=O)(=O)c1ccccc1 | 13 | 1 | -5 | -3 | 6 | -9
CCCCCCCCC(c1nc2ccccc2[nH]1)N1CCN=C1c1cc2ccccc2[nH]1 (stereo not given) | 2 | 8 | -7 | -2 | 4 | -2
Cc1ccc2[nH]c(=O)c3cc(C(=O)NCCC(C)C)sc3c2c1 | 3 | 0 | 2 | -4 | 3 | 0
Cc1cc(C)cc(OCC(=O)Nc2ccc(N3CCN(C(=O)c4ccco4)CC3)cc2)c1 | 18 | 27 | -24 | 6 | 32* | -18
CCOC(=O)C1CCN(c2nc3ccccc3nc2C(C#N)C(=O)OC(C)C)CC1 (stereo not given) | 1 | 0 | -3 | -4 | 3 | 0
Cc1noc(C)c1CN(C(=S)NC1CC2CCC1C2)c1ccccc1 (stereo not given) | -5 | -1 | 23* | -7 | -5 | 0
CCOC(=O)C1=C(c2ccccc2)NC(=O)NC1c1ccc(O)c(OCC)c1 (stereo not given) | 8 | 1 | -2 | -3 | 0 | 3
CCOc1ccc(NC(=O)Nc2ccc3nsnc3c2)cc1 | 33* | 17 | -23 | 6 | 2 | -12
